Active and inactive are the calls of the source. The rule behind the calls is not given here.
Tests used:
[1] = Inhibition of MEK in human SK-MEL-2 cells expressing N-Ras2 Q61R mutant assessed as inhibition of ERK phosphorylation incubated for 60 mins by Western blotting analysis; type: cell-based; conditions: SK-MEL-2, 1 h
Summary of the method: (§1)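 Cells exposed for 60 min, then Western blot for phospho-ERK1/2 and total ERK1/2 with infrared imaging. […] DMSO control.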

[2] = Inhibition of MEK in human HT-1080 cells expressing N-Ras2 Q61K mutant assessed as inhibition of ERK phosphorylation incubated for 60 mins by Western blotting analysis; type: cell-based; conditions: HT-1080, 1 h; summary of the method: as §1
[3] = Inhibition of MEK in human SK-MEL-28 cells expressing B-Raf V600E mutant assessed as inhibition of ERK phosphorylation incubated for 60 mins by Western blotting analysis; type: cell-based; conditions: SK-MEL-28, 1 h; summary of the method: as §1
[4] = Inhibition of MEK in human COLO 205 cells expressing B-Raf V600E mutant assessed as inhibition of ERK phosphorylation incubated for 60 mins by Western blotting analysis; type: cell-based; conditions: COLO 205, 1 h; summary of the method: as §1
HCT-116 = assay: Antiproliferative activity against human HCT-116 cells expressing K-Ras G13D mutant assessed as decrease in cell growth incubated for 72 hrs by CellTiter-Glo based luminescence assay; type: functional; conditions: HCT-116, 72 h
Summary of the method: (§2)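 Cells treated over 1 nmol/L to 20 μmol/L in 0.1% DMSO for 72 h at 37°C, 5% CO₂. Viable cells read by CellTiter-Glo luminescence. EC50 derived from proliferation data.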

[5] = Inhibition of MEK in human Malme-3M cells expressing B-Raf V600E mutant assessed as inhibition of ERK phosphorylation incubated for 60 mins by Western blotting analysis; type: cell-based; conditions: 1 h; summary of the method: as §1
SK-MEL-28 = assay: Antiproliferative activity against human SK-MEL-28 cells expressing B-Raf V600E mutant assessed as decrease in cell growth incubated for 72 hrs by CellTiter-Glo based luminescence assay; type: functional; conditions: SK-MEL-28, 72 h; summary of the method: as §2
HT-1080 = assay: Antiproliferative activity against human HT-1080 cells expressing N-Ras Q61K mutant assessed as decrease in cell growth incubated for 72 hrs by CellTiter-Glo based luminescence assay; type: functional; conditions: HT-1080, 72 h; summary of the method: as §2
SK-MEL-2 = assay: Antiproliferative activity against human SK-MEL-2 cells expressing N-Ras Q61R mutant assessed as decrease in cell growth incubated for 72 hrs by CellTiter-Glo based luminescence assay; type: functional; conditions: SK-MEL-2, 72 h; summary of the method: as §2
COLO 205 = assay: Antiproliferative activity against human COLO 205 cells expressing B-Raf V600E mutant assessed as decrease in cell growth incubated for 72 hrs by CellTiter-Glo based luminescence assay; type: functional; conditions: COLO 205, 72 h; summary of the method: as §2
[6] = Inhibition of MEK in human HCT-116 cells expressing K-Ras2 G13D mutant assessed as inhibition of ERK phosphorylation incubated for 60 mins by Western blotting analysis; type: cell-based; conditions: HCT-116, 1 h; summary of the method: as §1
WM-NCI = assay: Inhibition of MEK in human WM-NCI cells assessed as decreased ERK phosphorylation at 2 micromol/L incubated for 60 mins by Western blotting analysis; type: cell-based; conditions: dose 2.0 µmol/L
WM-3434 = assay: Inhibition of MEK in human WM-3434 cells assessed as decreased ERK phosphorylation at 2 micromol/L incubated for 60 mins by Western blotting analysis; type: cell-based; conditions: dose 2.0 µmol/L
[7] = Inhibition of MEK in human HFF cells assessed as inhibition of ERK phosphorylation incubated for 60 mins by Western blotting analysis; type: cell-based; conditions: 1 h; summary of the method: as §1
Melanocyte [8] = assay: Inhibition of MEK in normal human Melanocyte cells assessed as decreased ERK phosphorylation at 2 micromol/L incubated for 60 mins by Western blotting analysis; type: cell-based; conditions: dose 2.0 µmol/L
[9] = Cytotoxicity against human HMEC cells assessed as decrease in cell growth incubated for 72 hrs by CellTiter-Glo based luminescence assay; type: toxicity; summary of the method: as §2
Malme-3M = assay: Antiproliferative activity against human Malme-3M cells expressing B-Raf V600E mutant assessed as decrease in cell growth incubated for 72 hrs by CellTiter-Glo based luminescence assay; type: functional; summary of the method: as §2
[10] = Inhibition of MEK in human HMEC cells assessed as inhibition of ERK phosphorylation incubated for 60 mins by Western blotting analysis; type: cell-based; conditions: 1 h; summary of the method: as §1
[11] = Inhibition of MEK in human HT-29 cells expressing B-Raf V600E mutant assessed as inhibition of ERK phosphorylation incubated for 60 mins by Western blotting analysis; type: cell-based; conditions: HT-29, 1 h; summary of the method: as §1
[12] = Inhibition of MEK in human A375P cells expressing B-Raf V600E mutant assessed as inhibition of ERK phosphorylation incubated for 60 mins by Western blotting analysis; type: cell-based; conditions: 1 h; summary of the method: as §1
WM35 = assay: Inhibition of MEK in human WM35 cells assessed as decreased ERK phosphorylation at 2 micromol/L incubated for 60 mins by Western blotting analysis; type: cell-based; conditions: dose 2.0 µmol/L
[13] = Antiproliferative activity against human A375P cells expressing B-Raf V600E mutant assessed as decrease in cell growth incubated for 72 hrs by CellTiter-Glo based luminescence assay; type: functional; summary of the method: as §2
HT-29 = assay: Antiproliferative activity against human HT-29 cells expressing B-Raf V600E mutant assessed as decrease in cell growth incubated for 72 hrs by CellTiter-Glo based luminescence assay; type: functional; conditions: HT-29, 72 h; summary of the method: as §2
[14] = Cytotoxicity against human PrEC cells assessed as decrease in cell growth incubated for 72 hrs by CellTiter-Glo based luminescence assay; type: toxicity; summary of the method: as §2
[15] = Inhibition of MEK in human PrEC cells assessed as inhibition of ERK phosphorylation incubated for 60 mins by Western blotting analysis; type: cell-based; conditions: 1 h; summary of the method: as §1
[16] = Cytotoxicity against human HFF cells assessed as decrease in cell growth incubated for 72 hrs by CellTiter-Glo based luminescence assay; type: toxicity; summary of the method: as §2
[17] = Toxicity in nude mouse xenografted with human A375P cells assessed as body weight change at 50 mg/kg administered daily for 21 days and then observed an additional 14 days following cessation of treatment; type: organism-based; conditions: in vivo, 504 h, time 21 day
[18] = In vivo inhibition of ERK phosphorylation in human A375P cells xenografted in nude mouse at 50 mg/kg administered daily for 21 days and then observed an additional 14 days following cessation of treatment relative to control; type: functional; conditions: 504 h, time 21 day
A375P = assay: Anti-tumor activity against human A375P cells xenografted in nude mouse assessed as decreased tumorigenesis at 50 mg/kg administered daily for 21 days and then observed an additional 14 days following cessation of treatment and measured after 55 days; type: functional, organism-based; conditions: time 21.0 day
Summary of the method: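 Female nude mice, 8–12 weeks old, injected s.c. with 5×10^6 A375P cells in Matrigel. Treatment began 3 weeks later at tumor volume 150–250 mm³, groups of eight randomized. Daily i.p. dosing for 21 days in 2% N,N-dimethylacetamide/2% Cremophor EL/96% acidified water (pH ~4–5), vehicle controls. Caliper tumor volume twice weekly for 55 days; mean ±SE.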

Melanocyte [19] = assay: Induction of cell cycle arrest in normal human Melanocyte cells assessed as accumulation of cells at G1 phase at 10 uM incubated for 24 hrs by flow cytometry analysis; type: toxicity, cell-based
Summary of the method: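 Normal human melanocytes exposed to 1 and 10 μmol/L for 24 h. Cell cycle distribution measured by flow cytometry on a FACScan.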

[20] = target: RAF proto-oncogene serine/threonine-protein kinase (Homo sapiens, UniProt P04049); assay: Inhibition of c-Raf (unknown origin) assessed as apparent inhibition constant; conditions: read-out: Ki(app)
[21] = Inhibition of BRAF V599E mutant (unknown origin) assessed as apparent inhibition constant incubated for 25 mins in presence of gamma-[33P]ATP; design: species or system Homo sapiens; conditions: read-out: Ki(app)

Chain of RAF proto-oncogene serine/threonine-protein kinase (P04049 whole entry): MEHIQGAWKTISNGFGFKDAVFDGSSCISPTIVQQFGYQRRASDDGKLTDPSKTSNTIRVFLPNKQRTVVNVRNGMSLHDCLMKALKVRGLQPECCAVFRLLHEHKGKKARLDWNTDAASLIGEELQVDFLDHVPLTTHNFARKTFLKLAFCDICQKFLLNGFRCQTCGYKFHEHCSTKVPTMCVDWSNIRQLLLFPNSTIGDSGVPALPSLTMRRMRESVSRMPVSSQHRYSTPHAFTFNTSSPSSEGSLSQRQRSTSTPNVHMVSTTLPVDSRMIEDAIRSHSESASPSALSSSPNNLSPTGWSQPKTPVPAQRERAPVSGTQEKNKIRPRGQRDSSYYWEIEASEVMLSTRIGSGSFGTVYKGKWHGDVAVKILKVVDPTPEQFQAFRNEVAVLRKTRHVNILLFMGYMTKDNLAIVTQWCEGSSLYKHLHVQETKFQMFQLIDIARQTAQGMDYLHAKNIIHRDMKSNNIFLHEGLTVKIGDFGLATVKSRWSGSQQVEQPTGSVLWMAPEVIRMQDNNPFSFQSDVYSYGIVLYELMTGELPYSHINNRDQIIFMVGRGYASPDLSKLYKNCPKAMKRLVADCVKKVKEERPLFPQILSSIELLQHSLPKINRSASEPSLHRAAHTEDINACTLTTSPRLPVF

Structure (SMILES) | EC50 (HCT-116) [nM] | EC50 (SK-MEL-28) [nM] | EC50 (HT-1080) [nM] | EC50 (SK-MEL-2) [nM] | EC50 (COLO 205) [nM] | EC50 at 72 h [9] [nM] | EC50 (Malme-3M) [nM] | EC50 [13] [nM] | EC50 (HT-29) [nM] | EC50 at 72 h [14] [nM] | EC50 at 72 h [16] [nM] | further results
O=C(NOCC1CC1)c1ccc(F)c(F)c1Nc1ccc(I)cc1Cl [CI-1040] | 2200 | 220 | 1600 | 360 | 230 | 580 | 440 | 240 | 360 | 490 | 4900 | EC50 [1]: 290 nM; EC50 [2]: 66 nM; EC50 [3]: 86 nM; EC50 [4]: 47 nM; EC50 [5]: 520 nM; EC50 [6]: 61 nM; inhibition (WM-NCI): Active; inhibition (WM-3434): Active; EC50 [7]: 4800 nM; inhibition (Melanocyte [8]): Active; EC50 [10]: 11 nM; EC50 [11]: 88 nM; EC50 [12]: 210 nM; inhibition (WM35): Active; EC50 [15]: 39 nM
CN(C)CCOc1ccc(-c2nc(-c3ccncc3)c(-c3ccc4c(c3)CC/C4=N\O)[nH]2)cc1 [SB590885] | 4600 | 120 | 13000 | 550 | 100 | 9200 | 150 | 370 | 870 | > 13000 | > 12000 | Activity [17]: Toxic; inhibition in vivo at 50 mg/kg [18]: ~50%; Activity (A375P): Active; Activity (Melanocyte [19]): Toxic; Ki [20]: 1.72 nM
CNC(=O)c1cc(Oc2ccc(NC(=O)Nc3ccc(Cl)c(C(F)(F)F)c3)cc2)ccn1 [SORAFENIB] | – | – | – | – | – | – | – | – | – | – | – | Ki [21]: 38 nM
